Each compound was assayed against T1, OR6C65 (Homo sapiens) (UniProt A6NJZ3). Details: stereoisomer not certain.
T1 sequence (whole entry): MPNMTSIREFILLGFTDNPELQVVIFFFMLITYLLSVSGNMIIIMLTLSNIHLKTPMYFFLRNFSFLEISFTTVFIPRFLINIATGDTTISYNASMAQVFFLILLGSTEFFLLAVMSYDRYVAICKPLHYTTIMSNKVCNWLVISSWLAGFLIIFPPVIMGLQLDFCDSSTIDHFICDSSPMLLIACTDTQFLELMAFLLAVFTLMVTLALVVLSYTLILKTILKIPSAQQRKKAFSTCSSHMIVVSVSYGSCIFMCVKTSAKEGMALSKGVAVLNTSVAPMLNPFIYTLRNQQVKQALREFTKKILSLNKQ
In short: (§1)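 Values were gathered from published papers (main text and supplementary material), with extra details requested from the original authors when needed, and checked for typos and inconsistencies. Each receptor–molecule pair is called responsive (active) if the original authors judged the measured signal statistically different from baseline, and non-responsive (inactive) otherwise. Assay methods varied by source, often transient mammalian cell-line luciferase assays. Recorded details include cell line, G-protein, co-transfected protein and tags.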

Odorant receptor agonist call, inactive:
CCCCCC(=O)C(C)C(C)=O (stereo not given)
CC1=NC(C)C(C)S1 (stereo not given)
CCCCC(S)C(C)CO (stereo not given)
CCC1OC(C)=C(O)C1=O (stereo not given)
CCCCCCC=CCCC=O
CC1=C(O)C(=O)C(C)O1 (stereo not given)
CC(=O)c1c(C)c([N+](=O)[O-])c(C(C)(C)C)c([N+](=O)[O-])c1C
CCCC(S)CCOC(C)=O (stereo not given)
CC1=C(O)C(=O)OC1C (stereo not given)
Cc1cnc(C)c(C)n1
CCCCCC(S)C(C)CO (stereo not given)
CC(CO)CS (stereo not given)
CCC(S)C(C)CO (stereo not given)
CCC1OC(=O)C(O)=C1C (stereo not given)
CC1CCCCCCCCCCCCC(=O)C1 (stereo not given)

The compounds below were run against T2, OR6C68 (Homo sapiens) (UniProt A6NDL8). Details: stereoisomer not certain.
T2 sequence (whole entry): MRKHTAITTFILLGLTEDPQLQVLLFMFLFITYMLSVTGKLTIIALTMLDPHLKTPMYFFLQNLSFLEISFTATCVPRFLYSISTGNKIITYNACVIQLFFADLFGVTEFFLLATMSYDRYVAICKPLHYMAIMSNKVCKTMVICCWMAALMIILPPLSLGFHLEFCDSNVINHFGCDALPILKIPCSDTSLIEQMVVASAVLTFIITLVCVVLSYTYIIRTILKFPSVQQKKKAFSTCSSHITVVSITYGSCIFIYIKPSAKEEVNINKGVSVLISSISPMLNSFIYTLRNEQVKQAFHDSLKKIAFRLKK
In short: as §1

Odorant receptor agonist call, inactive:
CCCCCC(=O)C(C)C(C)=O (stereo not given)
CC1=NC(C)C(C)S1 (stereo not given)
CCCCC(S)C(C)CO (stereo not given)
CCC1OC(C)=C(O)C1=O (stereo not given)
CCCCCCC=CCCC=O
CC1=C(O)C(=O)C(C)O1 (stereo not given)
CC(=O)c1c(C)c([N+](=O)[O-])c(C(C)(C)C)c([N+](=O)[O-])c1C
CCCC(S)CCOC(C)=O (stereo not given)
CC1=C(O)C(=O)OC1C (stereo not given)
Cc1cnc(C)c(C)n1
CCCCCC(S)C(C)CO (stereo not given)
CC(CO)CS (stereo not given)
CCC(S)C(C)CO (stereo not given)
CCC1OC(=O)C(O)=C1C (stereo not given)
CC1CCCCCCCCCCCCC(=O)C1 (stereo not given)
